BindingDB's records for doi:10.1021/jm00343a011 (1982)

Legend:
[1] = biological target: T1, Malate dehydrogenase, mitochondrial (Sus scrofa, UniProt P00346); experiment: Ability to inhibit mitochondrial malate dehydrogenase
T1 sequence (P00346 whole entry): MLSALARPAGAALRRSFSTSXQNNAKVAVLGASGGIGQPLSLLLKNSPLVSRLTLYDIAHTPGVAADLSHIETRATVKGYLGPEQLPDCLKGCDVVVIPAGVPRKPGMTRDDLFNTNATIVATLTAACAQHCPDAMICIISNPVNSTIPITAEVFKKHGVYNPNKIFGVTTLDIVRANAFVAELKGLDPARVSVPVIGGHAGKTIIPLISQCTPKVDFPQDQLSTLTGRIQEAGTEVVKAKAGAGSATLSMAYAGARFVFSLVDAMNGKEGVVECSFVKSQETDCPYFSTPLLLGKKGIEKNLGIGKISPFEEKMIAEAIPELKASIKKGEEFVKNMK
Summary of the method: (§1)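 Pig heart enzyme (cytoplasmic or mitochondrial form), diluted in 0.05 M Tris pH 7.4 with 1% BSA to give 0.022–0.027 OD/min at 340 nm. Cuvette holds 0.05 M Tris pH 8.4, L-malate, NAD+ and Me2SO ± inhibitor. Equilibrated at 25 °C, then started with enzyme. Five inhibitor concentrations in triplicate; I50 from least-squares dose-response line.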

[2] = biological target: T2, Malate dehydrogenase, cytoplasmic (Sus scrofa, UniProt P11708); experiment: Ability to inhibit cytoplasmic malate dehydrogenase; summary of the method: as §1
T2 sequence (P11708 whole entry): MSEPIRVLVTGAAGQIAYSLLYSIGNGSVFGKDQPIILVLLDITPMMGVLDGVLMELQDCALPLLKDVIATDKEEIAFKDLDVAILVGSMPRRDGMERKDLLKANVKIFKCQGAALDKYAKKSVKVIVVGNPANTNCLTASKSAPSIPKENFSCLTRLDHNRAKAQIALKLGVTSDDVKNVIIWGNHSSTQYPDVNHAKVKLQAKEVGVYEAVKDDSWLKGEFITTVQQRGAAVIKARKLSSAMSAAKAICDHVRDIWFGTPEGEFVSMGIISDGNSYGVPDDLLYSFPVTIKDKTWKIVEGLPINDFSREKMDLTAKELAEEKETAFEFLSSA

Row | IC50 [1] [µM] | IC50 [2] [µM] | Compound
1 | 1910 | 1200 | O=C(O)c1cnc2cc([N+](=O)[O-])ccc2c1O
2 | 2.45 | 81.3 | O=C(O)c1cnc2cc(OCCOc3ccc(Oc4ccccc4)cc3)ccc2c1O
3 | 2.19 | 72.4 | O=C(O)c1cnc2cc(OCCc3ccc4ccccc4c3)ccc2c1O
4 | 39.8 |  | O=C(O)c1cnc2cc(OCc3ccc(F)cc3)ccc2c1O
5 | 1.82 | 61.7 | O=C(O)c1cnc2cc(OCCc3ccc(Oc4ccccc4)cc3)ccc2c1O
6 | 6.76 |  | O=C(O)c1cnc2cc(OCc3ccc(Br)cc3)ccc2c1O
7 | 490 | 955 | O=C(O)c1cnc2cc(O)ccc2c1O
8 | 741 | 603 | NC(=O)c1ccc2c(O)c(C(=O)O)cnc2c1
9 | 1.58 |  | O=C(O)c1cnc2cc(OCCOc3ccc4ccccc4c3)ccc2c1O
10 | 1.48 | 30.9 | O=C(O)c1cnc2cc(OCc3ccc(Oc4ccccc4)cc3)ccc2c1O
11 | 661 | 437 | CS(=O)(=O)c1ccc2c(O)c(C(=O)O)cnc2c1
12 | 2140 | 3090 | O=C(O)c1cnc2cc(S(=O)(=O)O)ccc2c1O
13 | 912 | 912 | CC(=O)c1ccc2c(O)c(C(=O)O)cnc2c1
14 | 2.51 | 91.2 | O=C(O)c1cnc2cc(OCCc3ccc(Br)cc3)ccc2c1O
15 | 5.13 |  | O=C(O)c1cnc2cc(OCCOc3ccc(Br)cc3)ccc2c1O
16 | 955 | 692 | NS(=O)(=O)c1ccc2c(O)c(C(=O)O)cnc2c1
17 | 4.79 |  | O=C(O)c1cnc2cc(OCc3ccc(Cl)c(Cl)c3)ccc2c1O
18 | 3630 | 4680 | O=C(O)c1cnc2cc(Cl)ccc2c1O
19 | 60.3 |  | O=C(O)c1cnc2cc(OCCOc3ccccc3)ccc2c1O
20 | 18.2 |  | O=C(O)c1cnc2cc(OCCOc3ccc(F)cc3)ccc2c1O
21 | 10500 | 11000 | O=C(O)c1cnc2cc(F)ccc2c1O
22 | 13.2 |  | O=C(O)c1cnc2cc(OCc3cccc4ccccc34)ccc2c1O
23 | 14.8 |  | O=C(O)c1cnc2cc(OCCc3ccc(F)cc3)ccc2c1O
24 | 4.79 |  | O=C(O)c1cnc2cc(OCc3c(Cl)c(Cl)c(Cl)c(Cl)c3Cl)ccc2c1O
25 | 32.4 |  | O=C(O)c1cnc2cc(OCc3ccccc3)ccc2c1O
26 | 4.07 |  | O=C(O)c1cnc2cc(OCc3ccc4ccccc4c3)ccc2c1O
27 | 479 | 372 | CN(C)c1ccc2c(O)c(C(=O)O)cnc2c1
28 | 1070 | 1290 | O=C(O)c1ccc2c(O)c(C(=O)O)cnc2c1
29 | 38 | 155 | O=C(O)c1cnc2cc(OCCc3ccccc3)ccc2c1O
